Measurements from ChEMBL document CHEMBL4270598, “Synthesis and discovery of a drug candidate for treatment of idiopathic pulmonary fibrosis through inhibition of TGF-β1 pathway” (Eur J Med Chem, 2018).
One block for each compound: values may come before it. Calls of active or inactive are those of the source. The calls are words filed in the database; no cut-off is given here.

Tests used:
[1] = biological target: Transforming growth factor beta-1 proprotein (Mus musculus) (UniProt P04202); assay: Inhibition of TGF-beta1 in mouse Mlg cells assessed as decrease in cell viability at 10 uM after 24 hrs by MTT assay; assay type: cell-based
Outline: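 Mlg cells exposed to TGF-β1 (5 ng/mL) with or without compound at 10 µM for 24 h; DMSO-treated cells served as control. MTT added for 4 h, then DMSO, and absorbance read. Viability normalized to control as 100%. Triplicate.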

[2] = biological target: Transforming growth factor beta-1 proprotein (Mus musculus) (UniProt P04202); assay: Inhibition of TGF-beta1 in mouse Mlg cells assessed as reduction in Col1a1 mRNA expression level at 10 uM after 24 hrs by qRT-PCR method; assay type: cell-based
Outline: (§1)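 Mlg lung fibroblasts treated with or without TGF-β1 (5 ng/mL) plus compound at 10 µM for 24 h. α-SMA, Col1a1 and Fn1 mRNA measured by real-time PCR with β-actin reference primers. n=3.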

[3] = biological target: T1, Transforming growth factor beta-1 proprotein/Mothers against decapentaplegic homolog 3 (Mus musculus) (UniProt P04202+Q8BUN5); assay: Inhibition of TGF-beta1/smad3 signaling pathway in mouse NIH/3T3 cells at 10 uM after 18 hrs by CAGA-luciferase reporter gene assay relative to control; assay type: cell-based
Outline: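 CAGA12-luciferase stably transfected NIH3T3 cells plated overnight. Treated with TGF-β1 (5 ng/mL) with or without compound at 10 µM in DMEM containing 0.1% FBS for 18 h. Lysate luminescence integrated over the first 20 s. Inhibition ratio calculated from TGF-β1-stimulated signal of treated versus control wells; mean of three independent experiments.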

[4] = biological target: Transforming growth factor beta-1 proprotein (Mus musculus) (UniProt P04202); assay: Inhibition of TGF-beta1 in mouse Mlg cells assessed as reduction in cell migration at 10 uM after 24 hrs by wound healing based light microscopy
Outline: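 Confluent Mlg monolayers scratched to a 100-µm wound. Cells then cultured in serum-free medium with or without TGF-β1 (5 ng/mL) and compound at 10 µM. Light-microscope images taken at 0, 12 and 24 h; wound area expressed relative to the initial scratch.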

[5] = biological target: T1, Transforming growth factor beta-1 proprotein/Mothers against decapentaplegic homolog 3 (Mus musculus); assay: Inhibition of TGF-beta1/smad3 signaling pathway in mouse NIH/3T3 cell extract assessed as decrease in alpha-SMA protein expression at 10 uM after 24 hrs by Western blot analysis
Mus musculus [6] = assay: In vivo inhibition of TGF-beta1/smad3 signaling pathway in bleomycin-induced pulmonary fibrosis in C57BL/6 mouse model assessed as decrease in smad3 phosphorylation level in lung tissue at 100 mg/kg, po qd administered from day 7 to 14 by immunohistochemical analysis; assay type: functional, organism-based
Outline: (§2)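 Lungs from bleomycin-challenged C57BL/6 mice (2 U/kg intratracheal; 100 mg/kg daily, days 7-14) were paraffin-embedded and dewaxed. Citrate (0.01 M) microwave antigen retrieval, then 5% serum block. Primary antibodies overnight at 4 °C: α-SMA 1:200, collagen I 1:100, p-Smad3 1:50. Secondary antibody 1 h at room temperature, then hematoxylin counterstain and microscopy.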

[7] = biological target: T1, Transforming growth factor beta-1 proprotein/Mothers against decapentaplegic homolog 3 (Mus musculus); assay: Inhibition of TGF-beta1/smad3 signaling pathway in mouse NIH/3T3 cells at 40 uM after 18 hrs by CAGA-luciferase reporter gene assay; assay type: cell-based
Outline: (§3)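 CAGA12-luciferase NIH3T3 cells stimulated with TGF-β1 (5 ng/mL) in 0.1% FBS DMEM alongside compound at 5, 10, 20 and 40 µM for 18 h. Lysate luciferase read over the first 20 s. Triplicate.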

[8] = biological target: T1, Transforming growth factor beta-1 proprotein/Mothers against decapentaplegic homolog 3 (Mus musculus); assay: Inhibition of TGF-beta1/smad3 signaling pathway in mouse NIH/3T3 cell extract assessed as decrease in Smad3 phosphorylation at 10 uM after 30 mins by Western blot analysis; assay type: protein assay
Mus musculus [9] = assay: In vivo inhibition of TGF-beta1/smad3 signaling pathway in bleomycin-induced pulmonary fibrosis in C57BL/6 mouse model assessed as decrease in Col1 level in lung tissue at 100 mg/kg, po qd administered from day 7 to 14 by immunohistochemical analysis; assay type: functional, organism-based; outline: as §2
Mus musculus [10] = assay: In vivo inhibition of TGF-beta1/smad3 signaling pathway in bleomycin-induced pulmonary fibrosis in C57BL/6 mouse model assessed as decrease in Col1 protein expression level in lung tissue at 100 mg/kg, po qd administered from day 7 to 14 by Western blot analysis; assay type: functional, organism-based
[11] = biological target: T1, Transforming growth factor beta-1 proprotein/Mothers against decapentaplegic homolog 3 (Mus musculus); assay: Inhibition of TGF-beta1/smad3 signaling pathway in mouse NIH/3T3 cells assessed as decrease in ECM production at 10 uM after 24 hrs; assay type: cell-based
Mus musculus [12] = assay: Antifibrotic activity in bleomycin-induced pulmonary fibrosis in C57BL/6 mouse model assessed as decrease in collagen content in lung at 100 mg/kg, po qd administered from day 7 to 14 by spectrophotometric method; assay type: functional, organism-based
Outline: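 Bleomycin model as above: 2 U/kg intratracheal in male C57BL/6 mice, 100 mg/kg daily from day 7 to day 14. Right lungs collected at day 14, dried and acid-hydrolysed, filtered, and pH adjusted to 6.5-8.0. Hydroxyproline then measured by chloramine-T spectrophotometry.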

Mus musculus [13] = assay: Antifibrotic activity in bleomycin-induced pulmonary fibrosis in C57BL/6 mouse model assessed as fibrotic area in lungs at 100 mg/kg, po qd administered from day 7 to 14 by hematoxylin-eosin staining based fluorescence microscopy; assay type: functional
Outline: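 Male C57BL/6 mice (7-8 weeks, n=5/group) given intratracheal bleomycin 2 U/kg under chloral hydrate anaesthesia. Dosing at 100 mg/kg daily from day 7 to day 14, sacrifice at day 14. Left lungs formalin-fixed, paraffin-embedded, 5 µm sections HE-stained. Fibrosis ratio taken as fibrotic-region pixels over total lung pixels.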

Mus musculus [14] = assay: In vivo inhibition of TGF-beta1/smad3 signaling pathway in bleomycin-induced pulmonary fibrosis in C57BL/6 mouse model assessed as decrease in alpha-SMA level in lung tissue at 100 mg/kg, po qd administered from day 7 to 14 by immunohistochemical analysis; assay type: functional, organism-based; outline: as §2
[15] = biological target: T1, Transforming growth factor beta-1 proprotein/Mothers against decapentaplegic homolog 3 (Mus musculus); assay: Inhibition of TGF-beta1/smad3 signaling pathway in mouse NIH/3T3 cells at 5 to 40 uM after 18 hrs by CAGA-luciferase reporter gene assay; assay type: cell-based; outline: as §3
[16] = biological target: Transforming growth factor beta-1 proprotein (Mus musculus) (UniProt P04202); assay: Inhibition of TGF-beta1 in mouse Mlg cells assessed as reduction in alpha-SMA mRNA expression level at 10 uM after 24 hrs by qRT-PCR method; assay type: cell-based; outline: as §1
[17] = biological target: Transforming growth factor beta-1 proprotein (Mus musculus) (UniProt P04202); assay: Inhibition of TGF-beta1 in mouse Mlg cells assessed as reduction in fibronectin mRNA expression level at 10 uM after 24 hrs by qRT-PCR method; assay type: cell-based; outline: as §1

T1 sequence (P04202 279-390 limits assumed): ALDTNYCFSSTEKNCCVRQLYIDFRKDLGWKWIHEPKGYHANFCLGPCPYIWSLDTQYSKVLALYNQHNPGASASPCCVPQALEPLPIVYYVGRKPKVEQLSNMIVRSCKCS
T1 sequence (Q8BUN5 2-425 partner limits assumed): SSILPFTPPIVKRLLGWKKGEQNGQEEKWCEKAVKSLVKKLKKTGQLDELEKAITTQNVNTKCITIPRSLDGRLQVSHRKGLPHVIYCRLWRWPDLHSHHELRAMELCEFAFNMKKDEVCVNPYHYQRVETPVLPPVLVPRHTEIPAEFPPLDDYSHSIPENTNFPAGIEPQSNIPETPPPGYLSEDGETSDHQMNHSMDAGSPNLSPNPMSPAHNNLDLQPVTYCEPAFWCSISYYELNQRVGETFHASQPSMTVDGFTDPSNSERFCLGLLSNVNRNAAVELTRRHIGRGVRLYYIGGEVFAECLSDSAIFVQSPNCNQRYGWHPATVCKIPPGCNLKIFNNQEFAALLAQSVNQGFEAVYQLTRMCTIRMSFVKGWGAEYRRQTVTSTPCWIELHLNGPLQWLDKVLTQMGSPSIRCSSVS
Sequence of Transforming growth factor beta-1 proprotein (Mus musculus) (P04202 whole entry): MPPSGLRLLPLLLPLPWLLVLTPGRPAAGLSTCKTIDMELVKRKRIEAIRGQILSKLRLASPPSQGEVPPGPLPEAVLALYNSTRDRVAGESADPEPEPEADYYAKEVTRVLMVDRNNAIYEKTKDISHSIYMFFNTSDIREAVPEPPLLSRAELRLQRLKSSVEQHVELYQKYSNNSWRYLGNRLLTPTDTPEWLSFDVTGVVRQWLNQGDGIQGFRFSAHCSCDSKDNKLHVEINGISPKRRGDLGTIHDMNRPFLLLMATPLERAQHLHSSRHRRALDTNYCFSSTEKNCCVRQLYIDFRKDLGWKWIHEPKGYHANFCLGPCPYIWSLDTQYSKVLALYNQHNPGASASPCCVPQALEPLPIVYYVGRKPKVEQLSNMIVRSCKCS

Compound: C=C1C(=O)O[C@@H]2C[C@@]3(C)CC[C@@H](OC(=O)[C@@H](NC(=O)OC(C)(C)C)C(C)C)[C@]4(CO4)[C@@H]3C[C@H]12
inhibition [3]: 17.1%

Compound: C=C1C(=O)O[C@@H]2C[C@@]3(C)CCC[C@]4(CO4)[C@@H]3C[C@H]12
inhibition [3]: 3.08%

Compound: CCOC(=O)/C=C/C(=O)O[C@@H]1CC[C@]2(C)C[C@H]3OC(=O)[C@@H](CN(C)C)[C@H]3C[C@H]2[C@@]12CO2.O=C(O)/C=C/C(=O)O
inhibition [5]: Active
inhibition (Mus musculus [6]): Active
inhibition [7]: Active
inhibition [8]: Active
inhibition (Mus musculus [9]): Active
inhibition (Mus musculus [10]): Active
inhibition [11]: Active
Activity (Mus musculus [12]): Active
Activity (Mus musculus [13]): 53.5%
inhibition (Mus musculus [14]): Active

Compound: C=C1C(=O)O[C@@H]2C[C@@]3(C)CCC(=O)C(=C)[C@@H]3C[C@H]12
inhibition [3]: 2.24%

Compound: C=C1[C@H](O)CC[C@]2(C)C[C@H]3OC(=O)[C@@H](CN(C)C)[C@H]3C[C@@H]12
inhibition [15]: Active

Compound: C=C1C(=O)O[C@@H]2C[C@@]3(C)CC[C@@H](OC(=O)[C@@H](NC(=O)OC(C)(C)C)C(C)C)C(=C)[C@@H]3C[C@H]12
inhibition [3]: 22%

Compound: C=C1C(=O)O[C@@H]2C[C@@]3(C)CCC[C@H](C)[C@@]34O[C@H]4[C@H]12
inhibition [16]: Active
inhibition [1]: Active
inhibition [2]: Active
inhibition [3]: 77.7%
inhibition [4]: Active
inhibition [17]: Active

Compound: C=C1C(=O)O[C@@H]2C[C@@]3(C)CC[C@@H](OC(C)=O)C(=C)[C@@H]3C[C@H]12
inhibition [3]: 6.58%

Compound: CN(C)C[C@@H]1C(=O)O[C@@H]2C[C@@]3(C)CC[C@@H](OC(=O)C4=CCCCC4)[C@]4(CO4)[C@@H]3C[C@H]12
inhibition [15]: Active

Compound: C=C1C(=O)O[C@@H]2C[C@@]3(C)CC[C@@H](OC(=O)CCCCCCC)[C@]4(CO4)[C@@H]3C[C@H]12
inhibition [3]: -7.65%

Compound: C=C1C(=O)O[C@@H]2C[C@@]3(C)CC[C@@H](OC(=O)CP(=O)(OCC)OCC)[C@]4(CO4)[C@@H]3C[C@H]12
inhibition [3]: 3.67%

Compound: C=C1C(=O)O[C@@H]2C[C@@]3(C)CC[C@@H](O[Si](C)(C)C(C)(C)C)C(=C)[C@@H]3C[C@H]12
inhibition [3]: 27.8%

Compound: C=C1C(=O)O[C@@H]2C[C@@]3(C)CC[C@@H](OC(=O)C4CC4)C(=C)[C@@H]3C[C@H]12
inhibition [3]: 4.63%

Compound: C=C1C(=O)O[C@@H]2C[C@@]3(C)CC[C@@H](O)C(=C)[C@@H]3C[C@H]12
inhibition [1]: Active
inhibition [2]: Active
inhibition [3]: 61.9%
inhibition [4]: Active
inhibition [17]: Active

Further lines, with some results ahead:

inhibition [2]: Active
inhibition [3]: 71.3%
inhibition [4]: Active
Compound: C=C1C(=O)O[C@@H]2C[C@@]3(C)CC[C@@H](OC(=O)/C=C/C(=O)OCC)[C@]4(CO4)[C@@H]3C[C@H]12
inhibition [1]: Active

inhibition [3]: 26.7%
Compound: C=C1C(=O)O[C@@H]2C[C@@]3(C)CC[C@@H](OC(=O)c4ccccc4)[C@]4(CO4)[C@@H]3C[C@H]12

inhibition [3]: 34.8%
inhibition [4]: inactive
Compound: C=C1C(=O)O[C@@H]2C[C@@]3(C)CC[C@@H](OC(=O)C4=CCCCC4)[C@]4(CO4)[C@@H]3C[C@H]12

inhibition [3]: 6.65%
Compound: C#CCCCC(=O)O[C@@H]1CC[C@]2(C)C[C@H]3OC(=O)C(=C)[C@H]3C[C@H]2[C@@]12CO2

inhibition [3]: -2.36%
Compound: C=C1C(=O)O[C@@H]2C[C@@]3(C)CC[C@@H](OC(C)=O)[C@]4(CO4)[C@@H]3C[C@H]12

inhibition [3]: 13.5%
Compound: C=C1C(=O)O[C@@H]2C[C@@]3(C)CC[C@@H](OC(=O)/C=C/CCC)[C@]4(CO4)[C@@H]3C[C@H]12

inhibition [16]: Active
inhibition [2]: Active
inhibition [3]: 46%
inhibition [4]: Active
inhibition [17]: Active
Compound: C=C1C(=O)O[C@@H]2C[C@@]3(C)CC[C@@H](O)[C@]4(CO4)[C@@H]3C[C@H]12
inhibition [1]: Active
